Entries after “also recorded” stand apart in the source; their conditions may differ.
Legend:
MUC5B [1] = assay: RT2 qPCR primer assay, JJ012 cells; assay type: cell-based, human; conditions: 1 μg/ml PRP-1; heat map, vs nontreated control, technical triplicates
Outline: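 RNA extracted from treated and control JJ012 cells, checked by spectrophotometry and reverse transcribed. SYBR Green qPCR with custom primer assays on three samples in technical triplicates. Ct normalized to the average of GAPDH and ACTB. Fold change vs control by 2^−ΔΔCt, shown as a heat map of average Ct.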

OPRD1 = assay: PathHunter β-arrestin; assay type: cell-based; conditions: antagonist mode, 6 μM
Outline: (§1)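 GPCR-ED fusion and β-arrestin-EA fusion; arrestin recruitment restores β-galactosidase, read by chemiluminescence. Antagonist mode uses EC80 agonist challenge. % inhibition = 100 × (1 − (test − vehicle RLU)/(EC80 control − vehicle RLU)). Hit requires >35% inhibition and mean RLU below EC80 RLU − 3 × EC80 SD.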

VIPR1 = assay: PathHunter β-arrestin; assay type: cell-based; conditions: antagonist mode, 6 μM
DRD3 = assay: PathHunter β-arrestin; assay type: cell-based; conditions: 6 μM
Outline: (§2)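 Engineered cells express the receptor fused to one β-galactosidase fragment (ED) and β-arrestin fused to the complementing fragment (EA). Receptor activation recruits β-arrestin, which restores enzyme activity, and this is read by chemiluminescence (RLU). Agonist % activity is 100% × (test − vehicle)/(maximal control ligand − vehicle). Antagonist mode is challenged with an EC80 control agonist, and % inhibition is 100% × (1 − (test − vehicle)/(EC80 − vehicle)). Hits require >30% activity or >35% inhibition, plus a 3×SD RLU margin.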

GALR1 = assay: PathHunter β-arrestin; assay type: cell-based; conditions: 6 μM
Outline: as §2

HTR1A = assay: PathHunter β-arrestin; assay type: cell-based; conditions: antagonist mode, 6 μM
Outline: (§3)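 Vendor-run (DiscoveRx) PathHunter enzyme fragment complementation. β-Arrestin carries the EA fragment and the receptor carries ED; recruitment restores β-gal activity, read by chemiluminescence (RLU). Agonist % activity = vehicle-subtracted RLU relative to max control ligand (gpcrMAX) or to vehicle (orphanMAX). Antagonist % inhibition = 100% × (1 − vehicle-subtracted sample RLU / vehicle-subtracted EC80 agonist control RLU).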

CRHR1 = assay: PathHunter β-arrestin; assay type: cell-based; conditions: 6 μM
Outline: as §2

TLR6 = assay: western blot, JJ012 cells; assay type: cell-based, human; conditions: vs untreated control, overnight incubation
PTGER4 = assay: PathHunter β-arrestin; assay type: cell-based; conditions: 6 μM
Outline: (§4)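 β-Arrestin recruitment to GPCR read by β-galactosidase fragment complementation and chemiluminescence. Agonist: % = 100 × (test − vehicle)/(max control ligand − vehicle), hit at >30% and RLU > baseline + 3 SD. Antagonist, against EC80 agonist: % inhibition = 100 × (1 − (test − vehicle)/(EC80 − vehicle)), hit at >35% and RLU < EC80 − 3 SD.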

CXCR1 = assay: PathHunter β-arrestin; assay type: cell-based; conditions: antagonist mode, 6 μM
Outline: as §2

CALCRL-RAMP1 = assay: PathHunter β-arrestin; assay type: cell-based; conditions: antagonist mode, 6 μM
Outline: (§5)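 β-Arrestin recruitment assay: the enzyme acceptor is fused to β-arrestin and the ED fragment to the GPCR. Recruitment restores β-galactosidase, read by chemiluminescence. % activity = 100% × (test − vehicle)/(max control ligand − vehicle). % inhibition = 100% × (1 − (test − vehicle)/(EC80 control − vehicle)). An agonist hit needs >30% activity and RLU > baseline + 3×SD. An antagonist hit needs >35% inhibition and RLU < EC80 RLU − 3×SD.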

CX3CR1 = assay: PathHunter β-arrestin; assay type: cell-based; conditions: 6 μM
Outline: as §2

FPR1 = assay: PathHunter β-arrestin; assay type: cell-based; conditions: antagonist mode, 6 μM
Outline: as §2

EDG6 = assay: PathHunter β-arrestin; assay type: cell-based; conditions: 6 μM
Outline: as §2

MCHR1 = assay: PathHunter β-arrestin; assay type: cell-based; conditions: 6 μM
Outline: as §3

GPR120 = assay: PathHunter β-arrestin; assay type: cell-based; conditions: 6 μM
Outline: as §3

NPFFR1 = assay: PathHunter β-arrestin; assay type: cell-based; conditions: 6 μM
Outline: as §3

CCR3 = assay: PathHunter β-arrestin; assay type: cell-based; conditions: 6 μM
Outline: as §5

HTR2C = assay: PathHunter β-arrestin; assay type: cell-based; conditions: 6 μM
Outline: as §3

NPY1R = assay: PathHunter β-arrestin; assay type: cell-based; conditions: antagonist mode, 6 μM
Outline: as §3

TLR8 = assay: western blot, JJ012 cells; assay type: cell-based, human; conditions: vs untreated control, overnight incubation
HTR1B = assay: PathHunter β-arrestin; assay type: cell-based; conditions: antagonist mode, 6 μM
Outline: as §3

PROKR1 = assay: PathHunter β-arrestin; assay type: cell-based; conditions: 6 μM
Outline: as §4

CALCR-RAMP3 = assay: PathHunter β-arrestin; assay type: cell-based; conditions: antagonist mode, 6 μM
Outline: as §5

MUC5B [2] = assay: MUC5B ELISA, JJ012 cell lysates; assay type: cell-based; conditions: PRP-1 at 1 μg/ml; human JJ012 cell lysates
Outline: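 Cells trypsinized at confluency and seeded in 6-well clusters at 1×10^6 cells/ml. Test compound added to experimental wells only, controls untreated. Overnight at 37°C, 5% CO2. Cells washed in ice-cold PBS with protease inhibitor, lysed in buffer with protease inhibitor (1:100), scraped and spun at 15,000 × g, 4°C. Protein measured in supernatant. MUC5B quantified with a commercial human MUC5B ELISA kit.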

P2RY6 = assay: PathHunter β-arrestin; assay type: cell-based; conditions: antagonist mode, 6 μM
Outline: as §1

ADRA1B = assay: PathHunter β-arrestin; assay type: cell-based; conditions: agonist mode, 6 μM
Outline: as §5

ADORA3 = assay: PathHunter β-arrestin; assay type: cell-based; conditions: 6 μM
Outline: as §5

GPR109A = assay: PathHunter β-arrestin; assay type: cell-based; conditions: antagonist mode, 6 μM
Outline: as §3

UTR2 = assay: PathHunter β-arrestin; assay type: cell-based; conditions: 6 μM
Outline: as §4

Proline rich polypeptide 1 [PRP-1]
gene expression (MUC5B [1]): high expression; also recorded: the most upregulation after the treatment with 1 μg/ml
% Inhibition (OPRD1): −2%
% Inhibition (VIPR1): −9%
% Activity (DRD3; agonist mode): 2%
% Inhibition (DRD3; antagonist mode): −15%
% Activity (GALR1; agonist mode): 1%
% Inhibition (GALR1; antagonist mode): −4%
% Inhibition (HTR1A): −5%
% Activity (CRHR1; agonist mode): 1%
% Inhibition (CRHR1; antagonist mode): 1%
protein expression (TLR6): increased in dose-dependent manner
% Activity (PTGER4; agonist mode): 1%
% Inhibition (PTGER4; antagonist mode): 4%
% Inhibition (CXCR1): −1%
% Inhibition (CALCRL-RAMP1): 4%
% Activity (CX3CR1; agonist mode): 1%
% Inhibition (CX3CR1; antagonist mode): 2%
% Inhibition (FPR1): −4%
% Activity (EDG6; agonist mode): −2%
% Inhibition (EDG6; antagonist mode): 4%
% Activity (MCHR1; agonist mode): 1%
% Inhibition (MCHR1; antagonist mode): −4%
% Activity (GPR120; agonist mode): 1%
% Inhibition (GPR120; antagonist mode): −6%
% Activity (NPFFR1; agonist mode): 3%
% Inhibition (NPFFR1; antagonist mode): −3%
% Activity (CCR3; agonist mode): 2%
% Inhibition (CCR3; antagonist mode): −3%
% Activity (HTR2C; agonist mode): 1%
% Inhibition (HTR2C; antagonist mode): −3%
% Inhibition (NPY1R): 4%
protein expression (TLR8): no indication of PRP-1 effect
% Inhibition (HTR1B): 4%
% Activity (PROKR1; agonist mode): 2%
% Inhibition (PROKR1; antagonist mode): −2%
% Inhibition (CALCR-RAMP3): −8%
MUC5B presence in cell lysates (MUC5B [2]): 440 ng/mL
% Inhibition (P2RY6): 3%
% Activity (ADRA1B): 1%
% Activity (ADORA3; agonist mode): 1%
% Inhibition (ADORA3; antagonist mode): −3%
% Inhibition (GPR109A): −4%
% Activity (UTR2; agonist mode): 3%
% Inhibition (UTR2; antagonist mode): −7%

— paper PMC5743405 (International Journal of Oncology, 2017)
